Calls of active or inactive are those of the source. The rule behind the calls is not given here.
What was measured:
[1] = test system: Mus musculus; assay: Toxicity in B6 mouse assessed as diarrhea at 0.1 mg/kg, ip twice a day for 4 consecutive days measured on day 13; assay type: organism-based; parameters: dose 0.1 mg/kg, route intraperitoneal; conditions: in vivo
How it was run: (§1)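 Male B6 mice dosed i.p. at 0.1 mg/kg twice daily for four consecutive days; body weight recorded daily over 13 days and signs of acute toxicity such as diarrhea noted.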

[2] = test system: H9c2; assay: Cytotoxicity against rat H9c2 cells at 20 nM after 48 hrs by FACS analysis; assay type: cell-based; conditions: h9c2, 48 h, 0.02 µM
How it was run: (§2)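 Rat H9c2 cardiomyoblasts treated 24 h (0.5-50 nM) or 24, 48 and 72 h (20 nM) versus vehicle; annexin V plus propidium iodide labeling and FACS for apoptosis; viability in parallel by MTS; doxorubicin 1 μM as positive control.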

[3] = test system: KB; assay: Cytotoxicity against human KB cells after 72 hrs by MTS assay; assay type: functional, cell-based
How it was run: (§3)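 Human cancer lines treated for 72 h and proliferation/viability read by MTS assay; dose-response curves in duplicate with IC50 taken from the curves; MCF7R is the P-gp (MDR1)-expressing resistant line.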

[4] = test system: MCF7; assay: Cytotoxicity against human MCF7 cells after 72 hrs by MTS assay; assay type: functional, cell-based; conditions: Homo sapiens, MCF7, 72 h; read-out: IC50; how it was run: as §3
[5] = test system: MCF7; assay: Cytotoxicity against human MCF7 cells expressing P-glycoprotein after 72 hrs by MTS assay; assay type: functional, cell-based; conditions: Homo sapiens, MCF7, 72 h; read-out: IC50; how it was run: as §3
[6] = test system: HCT-116; assay: Cytotoxicity against human HCT116 cells after 72 hrs by MTS assay; assay type: functional, cell-based; conditions: HCT-116, 72 h; how it was run: as §3
[7] = test system: HCT-15; assay: Cytotoxicity against human HCT15 cells after 72 hrs by MTS assay; assay type: functional, cell-based; conditions: Homo sapiens, HCT-15, 72 h; read-out: IC50; how it was run: as §3
[8] = test system: HL-60; assay: Cytotoxicity against human HL60 cells after 72 hrs by MTS assay; assay type: functional, cell-based; conditions: HL-60, 72 h
How it was run: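 HL60 cells exposed to compound for 72 h; proliferation/viability read by MTS assay. IC50 taken from dose-response curves run in duplicate.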

[9] = target: ATP-dependent translocase ABCB1 (Homo sapiens, UniProt P08183); assay: Inhibition of P-glycoprotein expressing human MCF7 cells assessed as change in rhodamine 123 efflux at 0.1 to 1 uM; assay type: cell-based
[10] = test system: HepG2; assay: Enhancement of doxorubicin-induced cytotoxicity against human HepG2 cells after 72 hrs by MTS assay; assay type: functional, cell-based
How it was run: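 HepG2 cells given the test agent alone or together with 150 nM doxorubicin for 72 h; proliferation by MTS assay; duplicate experiments, n = 3.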

[11] = test system: H9c2; assay: Induction of apoptosis in rat H9c2 cells at 0.5 to 50 nM after 24 hrs by FACS analysis; assay type: cell-based; conditions: h9c2, 24 h, 0.05 µM; how it was run: as §2
[12] = test system: H9c2; assay: Induction of apoptosis in rat H9c2 cells at 20 nM after 48 hrs by FACS analysis; assay type: cell-based; conditions: h9c2, 48 h, 0.02 µM; how it was run: as §2
[13] = test system: H9c2; assay: Induction of apoptosis in rat H9c2 cells at 20 nM after 72 hrs by FACS analysis; assay type: cell-based; conditions: h9c2, 72 h, 0.02 µM; how it was run: as §2
[14] = test system: HepG2; assay: Cytotoxicity against human HepG2 cells after 72 hrs by MTS assay; assay type: functional, cell-based; conditions: Homo sapiens, HepG2, 72 h; read-out: IC50; how it was run: as §3
[15] = test system: Mus musculus; assay: Toxicity in B6 mouse assessed as body weight loss at 0.1 mg/kg, ip twice a day for 4 consecutive days measured on day 13; assay type: organism-based; parameters: dose 0.1 mg/kg, route intraperitoneal; conditions: in vivo; how it was run: as §1
[16] = test system: HL-60; assay: Cell cycle arrest in human HL60 cells assessed as increase in G0/G1 peak at 200 nM after 48 hrs by FACS analysis; assay type: functional, cell-based
How it was run: (§4)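 HL60 cells treated for 48 h; vehicle control 1% DMSO, doxorubicin as positive control. Propidium iodide staining, DNA content by flow cytometry giving cell-cycle distribution (G2/M, G0-G1 peaks); n = 4, each sample in duplicate.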

[17] = test system: HL-60; assay: Cell cycle arrest in human HL60 cells assessed as increase in G0/G1 peak at 20 nM after 48 hrs by FACS analysis; assay type: functional, cell-based; how it was run: as §4
[18] = test system: HL-60; assay: Induction of apoptosis in human HL60 cells assessed as cell killing at 20 nM after 72 hrs by annexin V flow cytometry; assay type: functional, cell-based
How it was run: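 HL60 cells treated with 20 nM for 72 h; apoptosis quantified by annexin V staining and flow cytometry.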

[19] = test system: HL-60; assay: Induction of apoptosis in human HL60 cells assessed as caspase 3/7-mediated DEVD-AMC substrate cleavage at 1 to 1000 nM after 48 hrs by spectroscopy; assay type: functional, cell-based
How it was run: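 HL60 cells treated 48 h, doxorubicin as positive control; whole-cell extracts incubated with DEVD-AMC, fluorescence release followed over time; rate from slope of linear phase, expressed as fold-activation over DMSO-treated control.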

[20] = test system: HL-60; assay: Induction of apoptosis in human HL60 cells assessed as caspase 3/7-mediated DEVD-AMC substrate cleavage at 24 to 72 hrs by spectroscopy; assay type: functional, cell-based
[21] = test system: HL-60; assay: Induction of apoptosis in human HL60 cells assessed as […] mediated LEHD-AMC substrate cleavage at 1 to 1000 nM after 48 hrs by spectroscopy; assay type: functional, cell-based
[22] = test system: HL-60; assay: Induction of apoptosis in human HL60 cells assessed as caspase 9-mediated […]-AMC substrate cleavage at 1 to 1000 nM after 48 hrs by spectroscopy; assay type: functional, cell-based
[23] = test system: HL-60; assay: Antiproliferative activity against human HL60 cells at 50 nM in presence of caspase inhibitor Z-VAD-FMK; assay type: functional, cell-based
How it was run: (§5)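 HL60 cells exposed for 72 h, with or without co-treatment with Z-VAD-FMK (50 μM), necrostatin-1 (50 μM) or 3-methyladenine (2 mM). Antiproliferative effect was compared against vehicle.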

[24] = test system: HL-60; assay: Antiproliferative activity against human HL60 cells at 50 nM in presence of […] inhibitor necrostatin 1; assay type: functional, cell-based; how it was run: as §5
[25] = test system: HL-60; assay: Antiproliferative activity against human HL60 cells at 50 nM in presence of […] inhibitor 3-methyladenine; assay type: functional, cell-based; how it was run: as §5
[26] = test system: HL-60; assay: Inhibition of proteasome activity in human HL60 cells at 2 to 20 nM
How it was run: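 Lysates of HL60 cells incubated with compound; in vitro chymotrypsin-like and trypsin-like proteasome activities measured with fluorogenic AMC substrates (LLVY-AMC, RLR-AMC).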

[27] = species: Oryctolagus cuniculus; assay: Inhibition of capped and polyadenylated luciferase mRNA […] in rabbit reticulocyte lysate at 10000 nM after 1 hr; assay type: functional
How it was run: (§6)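 Cell-free translation of capped, polyadenylated luciferase mRNA in rabbit reticulocyte lysate, luciferase output as read-out; incubation 1 h; IC50 derived.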

[28] = test system: HeLa; assay: Induction of eIF-2alpha phosphorylation in human HeLa cells at 100 uM by Western blotting; assay type: functional, cell-based
How it was run: (§7)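 HeLa cells treated 1 h with DMSO, sodium arsenite (500 μM, positive control) or compound (100 or 500 μM); 10 μg total protein by SDS-PAGE/Western blot with anti-eIF2α and anti-phospho-eIF2α, ECL detection.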

[29] = test system: HeLa; assay: Induction of eIF-2alpha phosphorylation in human HeLa cells at 500 uM by Western blotting; assay type: functional, cell-based; how it was run: as §7
[30] = test system: HeLa; assay: Induction of stress granules in human HeLa cells assessed as MLN51 and FMRP marker protein at >10 uM; assay type: functional, cell-based
How it was run: (§8)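 HeLa on coverslips in DMEM/5% FCS, cultured 24 h, then exposed to 50 nM-500 μM for 30 min to 8 h; immunofluorescence for stress-granule markers MLN51 (rabbit) and FMRP (mouse); cycloheximide 10 μg/mL and puromycin 100 μg/mL (1 h) as positive controls.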

[31] = test system: HeLa; assay: Induction of stress granules in human HeLa cells assessed as MLN51 and FMRP marker protein at 100 uM after 2 hrs; assay type: functional, cell-based; how it was run: as §8
[32] = test system: HeLa; assay: Induction of stress granules in human HeLa cells assessed as MLN51 and FMRP marker protein at 500 nM after 8 hrs; assay type: functional, cell-based; how it was run: as §8
[33] = test system: HeLa; assay: Induction of stress granules in human HeLa cells assessed as MLN51 and FMRP marker protein at 100 uM after 8 hrs; assay type: functional, cell-based; how it was run: as §8
[34] = test system: HeLa; assay: Effect on apoptosis inducing factor localization into nucleus in human HeLa cells at 20 nM after 72 hrs; assay type: functional, cell-based
[35] = test system: HeLa; assay: Induction of apoptosis inducing factor translocation from […] to nucleus in human HeLa cells at 50 uM after 72 hrs by DAPI staining; assay type: functional, cell-based
How it was run: (§9)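 HeLa cells treated 72 h with compound or vehicle; immunocytochemistry co-labeling with anti-AIF and anti-caspase-12 antibodies, nuclei stained with DAPI to assess nuclear localization.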

[36] = test system: HeLa; assay: Induction of caspase 12 translocation from endoplasmic reticulum to nucleus in human HeLa cells at 50 uM after 72 hrs by DAPI staining; assay type: functional, cell-based; how it was run: as §9
[37] = test system: HL-60; assay: Cytotoxicity against human HL60 cells at 20 uM after 72 hrs in presence of caspase 12 inhibitor ATAD; assay type: functional, cell-based
How it was run: (§10)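 HL60 cells treated 72 h with or without caspase-12 inhibitor ATAD (10 μM) or m-calpain inhibitor N-acetyl-Leu-Leu-methioninal (20 μM); cytotoxicity compared with vehicle.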

[38] = test system: HL-60; assay: Cytotoxicity against human HL60 cells at 20 uM after 72 hrs in presence of m-calpain inhibitor N-acetyl-Leu-Leu-methioninal; assay type: functional, cell-based; how it was run: as §10
[39] = Inhibition of capped and polyadenylated luciferase mRNA in rabbit reticulocyte lysate; assay type: functional, Oryctolagus cuniculus; how it was run: as §6
[40] = test system: H9c2; assay: Cytotoxicity against rat H9c2 cells at 20 nM after 72 hrs by FACS analysis; assay type: cell-based; conditions: h9c2, 72 h, 0.02 µM; how it was run: as §2

Sequence of ATP-dependent translocase ABCB1 (P08183 whole entry): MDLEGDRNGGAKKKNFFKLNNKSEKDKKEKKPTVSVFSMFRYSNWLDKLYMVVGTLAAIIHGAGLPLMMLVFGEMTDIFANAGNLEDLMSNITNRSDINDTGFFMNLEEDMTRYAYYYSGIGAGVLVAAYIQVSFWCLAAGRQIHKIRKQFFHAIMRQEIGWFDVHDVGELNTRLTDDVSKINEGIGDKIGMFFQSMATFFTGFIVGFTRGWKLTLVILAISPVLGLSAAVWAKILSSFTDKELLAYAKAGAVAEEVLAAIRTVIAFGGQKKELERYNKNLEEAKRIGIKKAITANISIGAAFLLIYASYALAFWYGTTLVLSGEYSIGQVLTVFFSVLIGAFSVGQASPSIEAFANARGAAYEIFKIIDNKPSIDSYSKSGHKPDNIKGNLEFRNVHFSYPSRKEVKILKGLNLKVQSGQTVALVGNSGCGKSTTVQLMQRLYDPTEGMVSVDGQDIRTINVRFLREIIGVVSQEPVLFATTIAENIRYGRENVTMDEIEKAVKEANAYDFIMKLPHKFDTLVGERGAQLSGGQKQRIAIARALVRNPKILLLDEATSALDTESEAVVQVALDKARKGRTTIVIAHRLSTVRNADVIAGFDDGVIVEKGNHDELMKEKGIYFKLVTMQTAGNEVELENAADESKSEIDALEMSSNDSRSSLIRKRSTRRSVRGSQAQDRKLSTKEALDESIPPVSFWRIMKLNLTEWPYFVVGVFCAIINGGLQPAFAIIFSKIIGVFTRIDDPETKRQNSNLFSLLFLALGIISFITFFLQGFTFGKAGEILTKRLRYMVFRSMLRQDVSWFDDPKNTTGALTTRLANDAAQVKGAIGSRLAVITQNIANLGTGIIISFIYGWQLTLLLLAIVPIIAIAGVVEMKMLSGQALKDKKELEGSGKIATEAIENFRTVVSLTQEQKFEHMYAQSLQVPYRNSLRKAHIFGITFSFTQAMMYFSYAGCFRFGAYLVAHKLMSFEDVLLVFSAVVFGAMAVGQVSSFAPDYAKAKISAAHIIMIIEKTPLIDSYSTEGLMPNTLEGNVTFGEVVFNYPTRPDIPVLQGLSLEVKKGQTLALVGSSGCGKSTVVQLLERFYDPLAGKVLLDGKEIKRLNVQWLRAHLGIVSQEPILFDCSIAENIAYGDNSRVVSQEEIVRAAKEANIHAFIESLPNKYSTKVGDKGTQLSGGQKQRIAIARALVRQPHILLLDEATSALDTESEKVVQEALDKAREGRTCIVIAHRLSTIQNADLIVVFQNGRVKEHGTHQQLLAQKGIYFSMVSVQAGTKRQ

SMILES: COc1cc(OC)c2c(c1)O[C@@]1(c3ccc(Br)cc3)[C@H](c3ccccc3)C[C@@H](O)[C@@]21O
- Activity [1]: Non-toxic
- Activity [2]: Non-toxic
- IC50 [3]: < 1 nM
- IC50 [4]: 1 nM
- IC50 [5]: < 1 nM
- IC50 [6]: < 1 nM
- IC50 [7]: 1 nM
- IC50 [8]: < 1 nM
- Activity [9]: Not Active
- Activity [10]: Active
- Activity [11]: Not Active
- Activity [12]: Not Active
- Activity [13]: Not Active
- IC50 [14]: 4 nM
- Activity [15]: Non-toxic
- Activity [16]: Active
- Activity [17]: Active
- Activity [18]: Active
- Activity [19]: inactive
- Activity [20]: inactive
- Activity [21]: inactive
- Activity [22]: inactive
- Activity [23]: inactive
- Activity [24]: inactive
- Activity [25]: inactive
- Activity [26]: inactive
- Activity [27]: Active
- Activity [28]: Active
- Activity [29]: Active
- Activity [30]: Active
- Activity [31]: Active
- Activity [32]: Active
- Activity [33]: Active
- Activity [34]: Active
- Activity [35]: Active
- Activity [36]: Active
- Activity [37]: inactive
- Activity [38]: Active
- IC50 [39]: 200 nM
- Activity [40]: Non-toxic

Source: ChEMBL document CHEMBL1152982, “Synthetic analogue of rocaglaol displays a potent and selective cytotoxicity in cancer cells: involvement of apoptosis inducing factor and caspase-12” (J Med Chem, 2009)
